This note sets out measurements from ChEMBL document CHEMBL1687900, “Potent farnesyltransferase inhibitors with 1,4-diazepane scaffolds as novel destabilizing microtubule agents in hormone-resistant prostate cancer” (J Med Chem, 2011).

Active and inactive are the calls of the source. The calls are words filed in the database; no cut-off is given here.

Series [1] concerns PC-3. In words: Anticancer activity against hormone-resistant human PC3 cells assessed as cell proliferation at 100 uM after 72 hrs by MTT assay. It is filed as functional. The conditions noted are these: PC-3, 72 h. For orientation: Tetrazolium assays rely on reduction of a dye to a coloured formazan, in cell work by metabolically active cells.
The subject of series [2] is DU-145. In words: Anticancer activity against hormone-resistant human DU145 cells assessed as cell proliferation at 100 uM after 72 hrs by MTT assay. In kind it is functional. To be noted: DU-145, 72 h.
Series [3] can be described thus: Inhibition of FTase. A digest of the protocol: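 Partially purified recombinant yeast FTase (2.2 mg/mL stock) and dansyl-GCVLS peptide (2 μM solution) were used with inhibitor in DMSO. Buffer was 50 mM Tris/HCl pH 7.5, 5.5 mM DTT, 10 mM MgCl2, 10 μM ZnCl2 and 0.08% CHAPS. Reaction was started with 10 μM FPP solution (1:10 addition). Fluorescence (ex 340 / em 486 nm) was followed 15 min at 30 °C. Values are the mean of three determinations.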

In series [4] the test system is DU-145. The experiment in a line: Anticancer activity against hormone-resistant human DU145 cells assessed as cell proliferation after 72 hrs by MTT assay. In kind it is functional, cell-based. To be noted: DU-145, 72 h. A digest of the protocol:
(§1)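 DU145 or PC3 cells (RPMI 1640, 10% FBS, 2 mM glutamine, 37 °C, 5% CO2) seeded at (1.6-1.8) 10^4 per well. After 72 h they were serum-deprived, and next day treated with various compound concentrations for 72 h. Viability was read by MTT (4 mg/mL, 4 h), SDS/HCl lysis and absorbance at 570 nm. Values come from at least three independent determinations.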

For series [5], the system named is PC-3. The experiment in a line: Anticancer activity against hormone-resistant human PC3 cells assessed as cell proliferation after 72 hrs by MTT assay. It is filed as functional, cell-based. To be noted: PC-3, 72 h. The procedure, abridged: as §1
A short description of series [6]: Apparent permeability across human Caco2 cells. It is filed as ADME, cell-based. The conditions noted are these: Caco-2. In general terms: Caco-2 monolayers are a common model of the intestinal barrier.
Series [7] concerns PC-3. The experiment in a line: Induction of disorganization of tubulin in human PC3 cells assessed as microtubule bundles at 18 uM by immunofluorescence microscopy. In kind it is functional, cell-based. A digest of the protocol: (§2)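 PC3 cells were grown on poly-D-lysine coverslips overnight, synchronized, then exposed 24 h to compound or DMSO. They were fixed in 4% paraformaldehyde, permeabilized with 0.5% Triton X-100, and blocked 45 min in 5% BSA. Staining used Alexa 488 anti-α-tubulin (1/100). Microtubule network was examined by fluorescence microscopy.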

Series [8] deals with PC-3. The experiment in a line: Induction of disorganization of tubulin in human PC3 cells assessed as decrease in microtubulin mass at 18 uM by immunofluorescence microscopy. It is filed as functional, cell-based. A digest of the protocol:
as §2

The test system of series [9] is Liver microsomes. The experiment in a line: Metabolic stability of the compound in human liver microsome assessed as compound remaining. In kind it is ADME. A digest of the protocol: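 Metabolic stability was tested in human liver microsomes, expressed as percentage of parent compound remaining at assay end.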
For orientation: Microsomes from liver hold many membrane-bound enzymes, among them those of drug oxidation.

Series [10] relates to PC-3. The experiment in a line: Anticancer activity against human PC3 cells xenografted mouse assessed as suppression of tumor at 30 mg/kg. In kind it is functional.
Series [11] deals with PC-3. The experiment in a line: Induction of disorganization of tubulin in human PC3 cells assessed as microtubule bundles at 75 uM after 24 hrs by immunofluorescence microscopy. It is filed as functional, cell-based. The procedure, abridged:
as §2

Series [12] has as its system DU-145. The experiment in a line: Anticancer activity against human DU145 cells xenografted mouse assessed as suppression of tumor at 30 mg/kg. In kind it is functional.
Series [13] has as its system PC-3. In words: Induction of disorganization of tubulin in human PC3 cells assessed as decrease in microtubulin mass at 32 uM by immunofluorescence microscopy. In kind it is functional, cell-based. A digest of the protocol:
as §2

Series [14] concerns PC-3. The experiment in a line: Induction of disorganization of tubulin in human PC3 cells assessed as microtubule bundles at 32 uM by immunofluorescence microscopy. In kind it is functional, cell-based. The procedure, abridged: as §2
In series [15] the test system is PC-3. In words: Induction of disorganization of tubulin in human PC3 cells assessed as microtubule bundles at 21 uM by immunofluorescence microscopy. It is filed as functional, cell-based. The procedure, abridged:
as §2

For orientation: inhibition means how much of the control response was suppressed. Broadly, the IC50 is the concentration that gives 50% inhibition. In the case of `N#Cc1ccc(Cn2cncc2CN2CCCN(C(=O)c3ccncc3)CC2)cc1`, the inhibition at 100 µM in [1] is 12%; in series [2], 6%. Also, half-maximal inhibition in series [3] (IC50) was put at 0.142 µM.
For `N#Cc1ccc(Cn2cncc2CN2CCC(c3ccccc3)N(C(=O)c3ccccc3-c3ccccc3)CC2)cc1` (configuration not stated), the IC50 in series [4] is 47 µM; in series [5], 50 µM; in series [3], 0.057 µM.
The corresponding values for `N#Cc1ccc(Cn2cncc2CN2CCCN(C(=O)c3ccccc3-c3ccccc3)CC2)cc1` are 43 µM, 39 µM and 0.026 µM.
On the same counts, the results for `N#Cc1ccc(Cn2cncc2CN2CCCN(C(=O)c3ccc4ccccc4c3)CC2)cc1` are 52 µM, 47 µM and 0.035 µM.
Consider `N#Cc1ccc(Cn2cncc2CN2CCN(C(=O)c3cccc4ccccc34)CCC2c2ccccc2)cc1` (configuration not stated), for which the values for the IC50 in [4], in series [5] and in [3] were 48 µM, 77 µM and 0.018 µM, respectively.
`N#Cc1ccc(Cn2cncc2CN2CCCN(C(=O)c3ccccc3Br)CC2)cc1`: the inhibition at 100 µM in series [1] was 15%; in series [2], 17%. It took 0.064 µM to reach half-maximal inhibition in series [3] (IC50).
The corresponding values for `Cc1cccc(C(=O)N2CCCN(Cc3cncn3Cc3ccc(C#N)cc3)CC2)c1` are 0%, 34% and 0.015 µM.
For orientation: Papp means a coefficient for how fast a substance crosses the barrier. Take `CNC(=C[N+](=O)[O-])NCCSCc1ccc(CN(C)C)o1` [RANITIDINE]: the Papp in [6] was 0.7 ×10⁻⁶ cm/s.
For the compound `N#Cc1ccc(Cn2cncc2CN2CCCN(C(=O)c3ccsc3)CC2)cc1`, the inhibition at 100 µM in series [1] was determined as 4%; in series [2], 3%. The compound further showed a half-maximal inhibitory concentration (IC50) in [3] of 0.042 µM.
Consider `CC(CCc1ccccc1)NCC(O)c1ccc(O)c(C(N)=O)c1` (configuration not stated) [LABETALOL], for which the Papp in series [6] amounted to 7.3 ×10⁻⁶ cm/s.
`N#Cc1ccc(Cn2cncc2CN2CCN(C(=O)C3CCCCC3)CCC2c2ccccc2)cc1` (configuration not stated): the outcome in [7] and in [8] was Active. For the same compound, the IC50 in series [4] stood at 29 µM; in [5], 18 µM; in series [3], 0.007 µM. Besides, in [6], the Papp was determined as 25.1 ×10⁻⁶ cm/s. Further, in series [9], the Stability came out at 2%.
For `N#Cc1ccc(Cn2cncc2CN2CCCN(C(=O)c3cccc(-c4ccccc4)c3)CC2)cc1`, the half-maximal inhibitory concentration (IC50) worked out at 42 µM in series [4], 44 µM in [5] and 0.043 µM in series [3].
The corresponding values for `N#Cc1ccc(Cn2cncc2CN2CCC(c3ccccc3)N(C(=O)c3cccc4ccccc34)CC2)cc1` (configuration not stated) are 54 µM, 50 µM and 0.06 µM.
In the case of `N#Cc1ccc(Cn2cncc2CN2CCC(c3ccccc3)N(C(=O)C3CCCCC3)CC2)cc1` (configuration not stated), the inhibition at 100 µM in series [1] is 5%. This compound yielded an IC50 in [3] of 0.503 µM.
For the compound `N#Cc1ccc(Cn2cncc2CN2CCN(C(=O)c3ccc(Cl)cc3Cl)CCC2c2ccccc2)cc1` (configuration not stated), the results for the IC50 in series [4], in [5] and in [3] were 44 µM, 38 µM and 0.021 µM, respectively.
Take `N#Cc1ccc(Cn2cncc2CN2CCCN(C(=O)c3ccccc3F)CC2)cc1`: the inhibition at 100 µM worked out at 2% in series [1] and 7% in [2]. 0.14 µM corresponded to half-maximal inhibition in series [3] (IC50).
For the compound `N#Cc1ccc(Cn2cncc2CN2CCCN(C(=O)c3ccc(-c4ccccc4)cc3)CC2)cc1`, the figures for the 50% inhibitory concentration (IC50) in series [4], in series [5] and in [3] were 47 µM, 50 µM and 0.153 µM, respectively.
On the same counts, the results for `N#Cc1ccc(Cn2cncc2CN2CCCN(C(=O)c3ccccc3Cl)CC2)cc1` are 100 µM, 70 µM and 0.025 µM.
With `N#Cc1ccc(Cn2cncc2CN2CCCN(C(=O)C3CCCCC3)CC2)cc1`, the inhibition at 100 µM came to 20% in series [1] and 23% in series [2]. This compound displayed an IC50 in series [3] of 0.024 µM.
Take `COc1cccc(C(=O)N2CCCN(Cc3cncn3Cc3ccc(C#N)cc3)CC2)c1OC`: the IC50 in [5] is 80 µM; in series [3] it was 0.043 µM. Besides, in series [2], the inhibition at 100 µM turned out to be 44%.
A word on the inhibition in vivo: it is how much of the control response was suppressed. Regarding `CC[C@H](C)[C@@H](CO[C@@H](Cc1ccccc1)C(=O)N[C@@H](CCS(C)(=O)=O)C(=O)OC(C)C)NC[C@@H](N)CS`, the inhibition in vivo at 30 mg/kg in series [10] was found to be 87%; in series [12], 85%. In addition, the 50% inhibitory concentration (IC50) was 78 µM in [4], 75 µM in series [5] and 0.027 µM in series [3]. Also, in series [11], the outcome was Active.
Take `CC(C)NCC(O)COc1cccc2ccccc12` (configuration not stated) [PROPRANOLOL]: the Papp in [6] stood at 41.1 ×10⁻⁶ cm/s.
Turning to `N#Cc1ccc(Cn2cncc2CN2CCCN(C(=O)c3ccc(Cl)cc3Cl)CC2)cc1`, the IC50 was determined as 45 µM in [4], 26 µM in [5] and 0.041 µM in [3].
Regarding `N#Cc1ccc(Cn2cncc2CN2CCCN(C(=O)c3ccc(F)cc3)CC2)cc1`, the values for the inhibition at 100 µM in series [1] and in [2] were 40% and 27%, respectively. For the same compound, the IC50 in series [3] is 0.069 µM.
In the case of `N#Cc1ccc(Cn2cncc2CN2CCCN(C(=O)c3cccc4ccccc34)CC2)cc1`, the figures for the IC50 in series [4], in series [5] and in [3] were 44 µM, 65 µM and 0.039 µM, respectively.
The corresponding values for `N#Cc1ccc(Cn2cncc2CN2CCN(C(=O)c3ccccc3)CCC2c2ccccc2)cc1` (configuration not stated) are 73 µM, 33 µM and 0.009 µM.
On the same counts, the results for `N#Cc1ccc(Cn2cncc2CN2CCC(c3ccccc3)N(C(=O)c3ccccc3)CC2)cc1` (configuration not stated) are 75 µM, 80 µM and 0.079 µM.
Turning to `N#Cc1ccc(Cn2cncc2CN2CCCN(C(=O)Cc3cccc4ccccc34)CC2)cc1`, the inhibition at 100 µM in [1] worked out at 40%. Moreover, the IC50 in series [4] was 93 µM; in series [3], 0.013 µM.
As for `N#Cc1ccc(Cn2cncc2CN2CCN(C(=O)C34CC5CC(CC(C5)C3)C4)CCC2c2ccccc2)cc1` (configuration not stated), the result in series [13] and in series [14] was Active. In addition, the IC50 in series [4] was determined as 32 µM; in series [5], 32 µM; in series [3] it was 0.006 µM. Moreover, the Papp in series [6] was found to be 3.6 ×10⁻⁶ cm/s. Besides, the Stability in [9] is reported as 3%.
Regarding `N#Cc1ccc(Cn2cncc2CN2CCCN(C(=O)C34CC5CC(CC(C5)C3)C4)CC2)cc1`, the IC50 amounted to 44 µM in series [4], 21 µM in series [5] and 0.005 µM in [3]. Also, in series [15], the result was Active. In series [6], the Papp turned out to be 28.8 ×10⁻⁶ cm/s. For the same compound, in [9], the Stability was 1%.
Take `N#Cc1ccc(Cn2cncc2CN2CCCN(C(=O)c3ccccc3)CC2)cc1`: the inhibition at 100 µM is 22% in series [1] and 24% in series [2]. The IC50 in series [3] amounted to 0.008 µM.
Consider `N#Cc1ccc(Cn2cncc2CN2CCC(c3ccccc3)N(C(=O)c3ccc(Cl)cc3Cl)CC2)cc1` (configuration not stated), for which the IC50 in [5] came to 76 µM; in series [3], 0.382 µM. Also, in series [2], the inhibition at 100 µM stood at 31%.
Take `N#Cc1ccc(Cn2cncc2CN2CCC(c3ccccc3)N(C(=O)C34CC5CC(CC(C5)C3)C4)CC2)cc1` (configuration not stated): the IC50 in [4] was 42 µM; in series [5] it was 41 µM; in series [3], 0.017 µM.
On to `CC(C)CC(=O)N1CCCN(Cc2cncn2Cc2ccc(C#N)cc2)CC1`, for which the inhibition at 100 µM turned out to be 13% in [1] and 18% in [2]. For the same compound, the IC50 in [3] came to 0.205 µM.
Take `N#Cc1ccc(Cn2cncc2CN2CCN(C(=O)c3ccccc3-c3ccccc3)CCC2c2ccccc2)cc1` (configuration not stated): the IC50 in [4] is 35 µM; in series [5], 50 µM; in series [3] it was 0.017 µM.
